pIC50: −log10 of the molar value.
Experiments:
[1] = Cytotoxicity against African green monkey Vero cells assessed as reduction in cell viability after 48 hrs by SRB assay; format: cell-based; conditions: chlorocebus sabaeus
Procedure, shortened: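 Vero cells in MEM with 10% FBS, seeded at 2.5 × 10^4 cells/well. Exposed to a range of concentrations for 48 h at 37 °C, 5% CO2, then sulforhodamine B total-protein staining. CC50 is the concentration reducing viability by 50% versus untreated controls, from nonlinear regression; mean ± SD of three independent experiments.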

[2] = tested on: Human alphaherpesvirus 1; test: (§1) Antiviral activity against acyclovir-sensitive Herpes simplex virus 1 KOS infected in African green monkey Vero cells assessed as inhibition of viral replication after 48 hrs by naphthol blue-black staining-based plaque reduction assay; format: functional, organism-based; conditions: Human alphaherpesvirus 1, strain KOS
Procedure, shortened: (§2)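 Vero cells in MEM with 10% FBS, 37 °C, 5% CO2. Confluent monolayers (2.5 × 10^5 cells/well) infected with about 100 PFU for 1 h at 37 °C. Non-cytotoxic concentrations were added after infection. Cells were then PBS-washed and overlaid with MEM plus 1.5% carboxymethylcellulose, with or without compound, for 48 h. Fixed, naphthol blue-black stained, plaques counted under a stereomicroscope. IC50 versus untreated controls by nonlinear regression; mean of three independent experiments.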

[3] = as §1, with “Selectivity index, ratio of Cytotoxicity against African green monkey Vero cells assessed as reduction in cell viability after 48 hrs by SRB assay to Antiviral” for “Antiviral”; format: toxicity; conditions: Vero cells infected with HSV-1 KOS, read-out: Ratio CC50/IC50
Procedure, shortened: (§3)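 Selectivity index = CC50 in Vero cells (SRB, 48 h) divided by plaque-reduction IC50 for the same virus strain.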

[4] = tested on: Human alphaherpesvirus 1; test: (§4) Antiviral activity against acyclovir-resistant Herpes simplex virus 1 29-R infected in African green monkey Vero cells assessed as inhibition of viral replication after 48 hrs by naphthol blue-black staining-based plaque reduction assay; format: functional, organism-based; conditions: for pIC50: Human alphaherpesvirus 1, 29-R, Vero, 48 h, read-out: IC50; procedure, shortened: as §2
[5] = as §4, with “Selectivity index, ratio of Cytotoxicity against African green monkey Vero cells assessed as reduction in cell viability after 48 hrs by SRB assay to Antiviral” for “Antiviral”; format: toxicity; conditions: Vero cells infected with HSV-1 29-R, read-out: Ratio CC50/IC50; procedure, shortened: as §3
[6] = tested on: Human alphaherpesvirus 2; test: (§5) Antiviral activity against Herpes simplex virus 2-333 infected in African green monkey Vero cells assessed as inhibition of viral replication after 48 hrs by naphthol blue-black staining-based plaque reduction assay; format: functional, organism-based; conditions: Human alphaherpesvirus 2, 333, Vero; procedure, shortened: as §2
[7] = as §5, with “Selectivity index, ratio of Cytotoxicity against African green monkey Vero cells assessed as reduction in cell viability after 48 hrs by SRB assay to Antiviral” for “Antiviral”; format: toxicity; conditions: Vero cells infected with HSV-2 333, read-out: Ratio CC50/IC50; procedure, shortened: as §3
[8] = tested on: A549; test: Cytotoxicity against human A549 cells assessed as inhibition of cell viability after 48 hrs by SRB assay; format: functional, cell-based; conditions: A549, 48 h
[9] = tested on: HCT-8; test: Cytotoxicity against human HCT8 cells assessed as inhibition of cell viability after 48 hrs by SRB assay; format: functional, cell-based; conditions: HCT-8, 48 h
Procedure, shortened: (§6)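 Cells seeded at 2.5 × 10^4 per well and exposed to a concentration range for 48 h, then SRB total-protein stain. PC3 grown in phenol-red-free DMEM with 1% glutamine; LNCaP in phenol-red-free RPMI 1640 with glutamine and non-essential amino acids. HCT-8 and H460 in RPMI 1640. MRC-5 (plus glutamine and non-essential amino acids) and primary gingival fibroblasts in DMEM. All media had 10% FBS, 37 °C, 5% CO2. Paclitaxel was the reference. IC50 versus untreated controls by nonlinear regression, three independent experiments.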

[10] = tested on: LNCaP; test: Cytotoxicity against human LNCAP cells assessed as inhibition of cell viability after 48 hrs by SRB assay; format: functional, cell-based; procedure, shortened: as §6
[11] = tested on: PC-3; test: Cytotoxicity against human PC3 cells assessed as inhibition of cell viability after 48 hrs by SRB assay; format: functional, cell-based; conditions: PC-3, 48 h; procedure, shortened: as §6
[12] = tested on: NCI-H460; test: Cytotoxicity against human H460 cells assessed as inhibition of cell viability after 48 hrs by SRB assay; format: functional, cell-based; conditions: NCI-H460, 48 h; procedure, shortened: as §6
[13] = tested on: MRC5; test: Cytotoxicity against human MRC5 cells assessed as inhibition of cell viability after 48 hrs by SRB assay; format: cell-based; conditions: MRC5, 48 h; procedure, shortened: as §6
[14] = Cytotoxicity against human HGF cells assessed as inhibition of cell viability after 48 hrs by SRB assay; format: cell-based; procedure, shortened: as §6
[15] = Inhibition of porcine cortex Na+/K+-ATPase alpha1/2/3 subunit using ATP as substrate preincubated for 30 mins followed by substrate addition and measured after 30 mins by malachite green reagent-based assay; design: species or system Sus scrofa

Structure (SMILES)	CC50 at 48 h [1] [µM]	pIC50 [2]	selectivity ratio at 48 h [3]	pIC50 [4]	selectivity ratio at 48 h [5]	pIC50 [6]	selectivity ratio at 48 h [7]	pIC50 [8]	pIC50 [9]	pIC50 [10]	pIC50 [11]	pIC50 [12]	pIC50 [13]	pIC50 [14]	pIC50 [15]	IC50 ([4]; vero)
CC(=O)OC[C@H]1O[C@@H](OCc2cn([C@H]3CC[C@@]4(C)[C@H](CC[C@@H]5[C@@H]4CC[C@]4(C)[C@@H](C6=CC(=O)OC6)CC[C@]54O)C3)nn2)[C@H](OC(C)=O)[C@@H](OC(C)=O)[C@@H]1OC(C)=O	286	5.20	45.5	5.68	135	5.42	75.1	5.43	5.45	5.14	5.15	–	–	–	–	–
C[C@]12CC[C@H](O)C[C@H]1CC[C@@H]1[C@@H]2CC[C@]2(C)[C@@H](C3=CC(=O)OC3)CC[C@]12O [DIGITOXIGENIN]	27.5	5.96	25.3	5.99	27	5.49	8.53	5.77	5.61	5.43	5.62	6.04	5.94	5.83	–	–
C[C@]12CC[C@H](n3cc(CO[C@H]4O[C@H](CO)[C@@H](O)[C@H](O)[C@@H]4O)nn3)C[C@H]1CC[C@@H]1[C@@H]2CC[C@]2(C)[C@@H](C3=CC(=O)OC3)CC[C@]12O	> 300	6.26	> 546	6.43	> 811	6.39	> 732	6.24	5.99	5.78	6.24	6.62	6.44	5.85	5.26	–
CC(=O)O[C@H]1C(=O)[C@@]2(C)[C@H]([C@H](OC(=O)c3ccccc3)[C@]3(O)C[C@H](OC(=O)[C@H](O)[C@@H](NC(=O)c4ccccc4)c4ccccc4)C(C)=C1C3(C)C)[C@]1(OC(C)=O)CO[C@@H]1C[C@@H]2O [PACLITAXEL]	–	–	–	–	–	–	–	6.96	6.77	4.68	6.17	7.10	< 3.70	< 3.70	–	–
C[C@]12CC[C@H](n3cc(CO[C@@H]4O[C@H](CO)[C@@H](O)[C@H](O)[C@H]4O)nn3)C[C@H]1CC[C@@H]1[C@@H]2CC[C@]2(C)[C@@H](C3=CC(=O)OC3)CC[C@]12O	> 300	5.55	> 108	5.57	> 111	5.67	> 140	5.69	5.43	5.33	5.63	–	–	–	–	–
CC(=O)OC[C@H]1O[C@H](O[C@H]2[C@H](OC(C)=O)[C@@H](OC(C)=O)[C@H](OCc3cn([C@H]4CC[C@@]5(C)[C@H](CC[C@@H]6[C@@H]5CC[C@]5(C)[C@@H](C7=CC(=O)OC7)CC[C@]65O)C4)nn3)O[C@@H]2COC(C)=O)[C@H](OC(C)=O)[C@@H](OC(C)=O)[C@@H]1OC(C)=O	181	4.58	6.86	4.48	5.42	5.01	18.5	4.92	5.02	4.62	4.53	–	–	–	–	–
C[C@]12CC[C@H](NC(=O)CNc3ccc(Cl)cc3)C[C@H]1CC[C@@H]1[C@@H]2CC[C@]2(C)[C@@H](C3=CC(=O)OC3)CC[C@]12O	314	5.82	208	5.74	174	5.85	224	5.86	5.77	5.89	5.93	5.94	–	–	4.97	–
C[C@]12CC[C@H](NC(=O)CBr)C[C@H]1CC[C@@H]1[C@@H]2CC[C@]2(C)[C@@H](C3=CC(=O)OC3)CC[C@]12O	36.1	–	–	–	–	–	–	5.85	5.76	5.47	5.77	–	–	–	–	–
Nc1nc2c(ncn2COCCO)c(=O)[nH]1 [ACYCLOVIR]	> 2000	5.86	> 1450	–	–	5.49	> 619	–	–	–	–	–	–	–	–	Not Active
C[C@]12CC[C@H](n3cc(CO[C@@H]4O[C@H](CO)[C@H](O)[C@H](O)[C@H]4O)nn3)C[C@H]1CC[C@@H]1[C@@H]2CC[C@]2(C)[C@@H](C3=CC(=O)OC3)CC[C@]12O	290	6.01	296	6.04	315	5.91	234	5.66	5.59	5.13	5.56	–	–	–	–	–
CC(=O)OC[C@H]1O[C@H](OCc2cn([C@H]3CC[C@@]4(C)[C@H](CC[C@@H]5[C@@H]4CC[C@]4(C)[C@@H](C6=CC(=O)OC6)CC[C@]54O)C3)nn2)[C@@H](OC(C)=O)[C@@H](OC(C)=O)[C@@H]1OC(C)=O	393	5.00	39	5.22	65.4	5.34	86.4	5.80	5.72	5.50	5.53	5.80	–	–	5.35	–
C[C@]12CC[C@H](NC(=O)CN3CCC(c4ccccc4)CC3)C[C@H]1CC[C@@H]1[C@@H]2CC[C@]2(C)[C@@H](C3=CC(=O)OC3)CC[C@]12O	112	6.36	254	6.70	560	6.31	228	5.84	6.52	5.76	6.15	6.49	–	–	5.18	–
CC(=O)OC[C@H]1O[C@@H](OCc2cn([C@H]3CC[C@@]4(C)[C@H](CC[C@@H]5[C@@H]4CC[C@]4(C)[C@@H](C6=CC(=O)OC6)CC[C@]54O)C3)nn2)[C@H](OC(C)=O)[C@@H](OC(C)=O)[C@H]1OC(C)=O	216	–	–	–	–	–	–	5.40	5.23	4.95	5.21	–	–	–	–	–
C[C@]12CC[C@H](n3cc(CO[C@@H]4O[C@H](CO)[C@@H](O[C@H]5O[C@H](CO)[C@@H](O)[C@H](O)[C@H]5O)[C@H](O)[C@H]4O)nn3)C[C@H]1CC[C@@H]1[C@@H]2CC[C@]2(C)[C@@H](C3=CC(=O)OC3)CC[C@]12O	147	5.37	34.3	5.49	45.4	5.38	35.2	5.54	5.27	5.28	5.56	–	–	–	–	–
C[C@]12CC[C@H](NC(=O)CCl)C[C@H]1CC[C@@H]1[C@@H]2CC[C@]2(C)[C@@H](C3=CC(=O)OC3)CC[C@]12O	84	6.16	122	6.47	247	5.86	61.3	5.93	5.84	5.71	5.72	–	–	–	–	–

From ChEMBL document CHEMBL4390653, “Potential anti-herpes and cytotoxic action of novel semisynthetic digitoxigenin-derivatives” (Eur J Med Chem, 2019)
